Assay outcomes (PubChem BioAssay)
In the library only some 2.9% were active in any assay of this set; here they are far more common.
CHO-K1 Ca PAM: nonselective calcium activators in parental CHO-K1 cells, primary screen, counter-screen for M1 PAM project, cell-based, Fluo-8 calcium fluorescence, full deck, 1536-well; AID 602247, 2012; 360,000 tested, 0.02% active; activation, % at 3 µM; ATP EC20; 0% at ATP EC20, 100% at ATP max;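 active = activation above the run cutoff, the mean activation of all test compounds plus 3 SD, cut at about 40% in these data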;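 note: peak over basal fluorescence ratio in a 140 s read after ATP addition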
CHO-K1 Ca antag: nonselective inhibitor or artifact in parental CHO-K1 cells. 360,000 tested, 0.6% active. inhibition, % at 3 µM. ATP-induced calcium, Fluo-8 fluorescence. AID 602250;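 active = inhibition above a per-plate cutoff, the plate's mean sample inhibition plus 3 SD, cut at about 24% in these data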;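 note: 0% = DMSO plus EC80 ATP and 100% = DMSO alone without ATP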
CHO parental Ca: ATP-evoked calcium signal inhibitors, parental CHO, primary screen, counter-screen for OX1R antagonist project, cell-based, fluorescence, Fluo-8 calcium dye | parental CHO-K1, ATP-induced calcium, Fluo-8 fluorescence | inhibition, % at 5.6 µM | 330,000 tested, 0.63% active;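 active = inhibition above that plate's mean sample inhibition plus 3 SD, cut at about 26% in these data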;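 note: 0% = ATP-challenged DMSO wells and 100% = DMSO wells without ATP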
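Assay system: untransfected parental CHO cell line. Also added: ATP agonist challenge. Dosing: one dose, 5.6 µM nominal. Measured by: Fluo-8 fluorescence. Read-out: % inhibition. Benchmarks: ATP wells versus no-ATP DMSO wells. Repeats: no replicates.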
OX1R antag-1: antagonists of human orexin 1 receptor (OX1R). 330,000 tested, 1.8% active. OX1R-expressing cells, FRET antagonist read-out. inhibition, % at 6.6 µM. AID 485270, 2010; in the data active = inhibition mostly above about 38%, no sharp cut-off; inactive = mostly below about 40%;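 note: 0% = agonist challenge alone and 100% = reference antagonist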
Target sequence (O43613 whole entry, looked up): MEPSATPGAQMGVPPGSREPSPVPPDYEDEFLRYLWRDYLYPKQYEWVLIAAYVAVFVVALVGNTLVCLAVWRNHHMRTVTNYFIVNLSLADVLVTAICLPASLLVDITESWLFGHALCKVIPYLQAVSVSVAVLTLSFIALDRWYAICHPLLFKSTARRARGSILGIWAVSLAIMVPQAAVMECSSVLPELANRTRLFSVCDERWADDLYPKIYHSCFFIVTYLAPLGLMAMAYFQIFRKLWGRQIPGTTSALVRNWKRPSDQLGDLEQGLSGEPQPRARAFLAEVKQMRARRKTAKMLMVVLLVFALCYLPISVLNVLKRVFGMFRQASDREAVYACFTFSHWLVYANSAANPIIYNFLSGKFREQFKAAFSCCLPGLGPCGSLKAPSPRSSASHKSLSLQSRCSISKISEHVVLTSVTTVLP
OX1R antag-2: OX1R (HCRTR1) antagonists, primary screen, fluorescence, CHO/OX1R cells, Fluo-8 calcium, orexin A; 330,000 tested, 0.43% active; inhibition, % at 5 µM; Orexin/Hypocretin receptor type 1 (Homo sapiens), O43613; AID 434989, 2010; Fluo-8 calcium fluorescence;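 active = inhibition above its plate's threshold, mean inhibition of all tested compounds on the plate plus 3 SD, cut at about 37% in these data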;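 note: 0% = orexin A challenge wells and 100% = SB-334867-A antagonist wells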
CHO-K1 Ca ag: counter-screen for M1 agonists: effect in parental CHO-K1 cells; 360,000 tested, 0.48% active; Fluo-8 calcium fluorescence; scaled to maximal ATP response, vehicle zero; activation, % at 3 µM; AID 602248, 2012; in the data active = activation above about 15%;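 note: untransfected CHO-K1 host cells lacking M1 receptor as counterscreen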
An asterisk follows results filed as active; nt = no result given.

SMILES	CHO-K1 Ca PAM	CHO-K1 Ca antag	CHO parental Ca	OX1R antag-1	OX1R antag-2	CHO-K1 Ca ag
CC(NC(=O)CNC(=S)N(Cc1cccs1)C1CCCC1)c1ccccc1 (stereo unspecified)	-9	-14	-12	19	-32	0
CC1CCCCC12NC(=O)N(CC(=O)c1ccc3c(c1)OCO3)C2=O (stereo unspecified)	-20	32*	-6	5	-17	0
CC1CCN(CCNC(=O)C2CCCN(S(=O)(=O)c3cccc4nonc34)C2)CC1 (stereo unspecified)	20	-14	0	70*	-19	0
O=C(C1CCN(S(=O)(=O)c2ccccc2)CC1)N1CCN(c2ccccc2F)CC1	6	-8	-10	4	-11	1
O=C(N/N=C/c1ccc2ncccc2c1)c1cc(-c2cccs2)nc2ccccc12	6	-10	-18	62*	19	0
COc1cc(/C=C2\CCCc3c2nc2ccccc2c3C(=O)O)cc([N+](=O)[O-])c1O	1	-10	-6	59	-1	1
NS(=O)(=O)c1ccc(CCNC(=O)CSc2ccsc2[N+](=O)[O-])cc1	-6	-10	-18	44*	-13	0
Cn1cc([N+](=O)[O-])c(C(=O)Nc2ccc(Br)cn2)n1	6	-25	7	50*	-17	-1
CN1CCN(S(=O)(=O)c2ccc(NC(=O)c3ccc([N+](=O)[O-])cc3)cc2)CC1	-9	5	-17	44*	-18	0
CCN1CCN(C(CNS(=O)(=O)c2ccc(C)cc2)c2ccccc2)CC1 (stereo unspecified)	-14	-8	nt	nt	nt	0
CCN1CCN(CCCNC(=O)CCC(=O)N2CCOc3ccc(Cl)cc32)CC1	16	-15	1	0	-8	0
O=C(CN1C(=O)C(c2ccc(F)cc2)=NC12CCCC2)Nc1ccc(F)cc1	-1	36*	27*	12	-16	3
Cn1c(CBr)c(C(=O)c2ccc([N+](=O)[O-])cc2)c(=O)n(C)c1=O	-20	-2	-5	51*	-16	0
Cc1cccn2c(=O)c3cc(C(=O)NC4CCCC4)n(C)c3nc12	20	-23	-22	23	-28	0
COc1cccc(C(=O)NC2CC3CCC(C2)N3Cc2ccccc2)c1 (stereo unspecified)	11	-5	-12	3	-13	0
O=C(c1cc2cc([N+](=O)[O-])ccc2s1)N1CCOCC1	13	-14	-6	46*	-4	1
CCOc1ccc(/C=N/NC(=O)Cc2cccs2)cc1	11	-5	-5	0	7	0
CC(C)c1ccc(N2C(=O)/C(=C/N(C)C)SC2=S)cc1	10	-11	18	2	52*	7
CCCCn1c(=NC(=O)c2cccnc2)c(C(=O)OCC)cc2c(=O)n3ccccc3nc21	13	-5	nt	nt	nt	2
CC(=O)Nc1cccc(-n2nnc(SCC(=O)Nc3ccc(F)c(Cl)c3)n2)c1	-1	15	-5	14	-3	22*
C/C(=N\NC(=O)CSc1nc(C)cc(C)n1)c1cccc([N+](=O)[O-])c1	41*	-13	1	13	1	0
CCC1=NN(C(=O)Cc2ccc([N+](=O)[O-])cc2)C(O)(c2ccncc2)C1 (stereo unspecified)	20	-5	-4	22	-12	1
CCN(c1ccccc1)S(=O)(=O)c1ccc(C(=O)NCCCN2CCOCC2)cc1	-18	-1	-15	6	-13	0
O=C(Nc1ccc(Br)c2ccccc12)c1ccc2ccccc2c1O	-10	14	26	41*	-17	18*
CC12CCC(=O)N1C(C(=O)Nc1nnc(SCc3ccc(F)cc3)s1)CS2 (stereo unspecified)	-10	6	-11	43	-15	1
O=C(NCc1ccccc1F)C(=O)NCC1CCCN1S(=O)(=O)c1ccccc1 (stereo unspecified)	-13	6	-21	8	-24	1
CCc1sc(C(=O)Nc2ccc(OC)c(S(=O)(=O)N3CCOCC3)c2)cc1C	12	-21	-7	11	9	4
